ChEMBL document CHEMBL2384996 (J Med Chem, 2013)
Activity calls are given as the source filed them. The rule behind the calls is not given here.

Key:
Oocyte [1] = experiment: Inhibition of Gloeobacter violaceus ligand-gated ion channel expressed in Xenopus laevis oocytes assessed as inhibition of MES buffer pH 5.5 -induced currents at 1 mM after 30 secs by voltage clamp technique; type: cell-based
Method in brief: (§1)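 GLIC expressed in Xenopus oocytes, two-electrode voltage clamp. Current elicited by pH 5.5 MES buffer (100 mM NaCl, 3 mM KCl, 1 mM CaCl2, 1 mM MgCl2, 10 mM MES) for 30 sec to steady state. Compound then co-applied for 30 sec in the same pH 5.5 buffer, followed by washout with buffer alone. Oocytes held in Barth's medium after injection.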

[2] = Antagonist activity at Gloeobacter violaceus ligand-gated ion channel expressed in Xenopus oocytes assessed as inhibition of MES buffer pH 5.5 -induced currents after 30 secs by voltage clamp technique; type: cell-based; conditions: Oocyte; method in brief: as §1
[3] = Dissociation constant, pKa of the compound; type: physicochemical
Oocyte [4] = experiment: Inhibition of Gloeobacter violaceus ligand-gated ion channel expressed in Xenopus laevis oocytes assessed as inhibition of MES buffer pH 5.5 -induced currents at 100 uM after 30 secs by voltage clamp technique; type: cell-based
Method in brief: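 GLIC-expressing oocytes kept in Barth's medium (88 mM NaCl, 1 mM KCl, 2.4 mM NaHCO3, 15 mM HEPES, 0.3 mM NaNO3, 0.7 mM CaCl2). Each cell was first given pH 5.5 buffer (100 mM NaCl, 3 mM KCl, 1 mM CaCl2, 1 mM MgCl2, 10 mM MES) for 30 sec. Compound was then co-applied in the same buffer for 30 sec, followed by washout. Mean ± sd, n ≥ 3 cells.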

Gloeobacter violaceus [5] = experiment: Inhibition of Gloeobacter violaceus ligand-gated ion channel R105A mutant at 100 uM
Method in brief: (§2)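 Alanine point mutants of GLIC expressed in Xenopus oocytes, voltage clamp. Compound co-applied with pH 5.5 buffer (100 mM NaCl, 3 mM KCl, 1 mM CaCl2, 1 mM MgCl2, 10 mM MES). Concentration-inhibition curves used for IC50; single-point inhibition taken at 100 μM, or at up to 1 mM. Mean ± sd, n ≥ 3 cells.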

[6] = Inhibition of Gloeobacter violaceus ligand-gated ion channel R105A mutant; method in brief: as §2
Gloeobacter violaceus [7] = experiment: Inhibition of Gloeobacter violaceus ligand-gated ion channel E181A mutant at 100 uM; method in brief: as §2
[8] = Inhibition of Gloeobacter violaceus ligand-gated ion channel R77A mutant; method in brief: as §2
Oocyte [9] = experiment: Inhibition of Gloeobacter violaceus ligand-gated ion channel expressed in Xenopus laevis oocytes assessed as inhibition of MES buffer-induced currents at 1 mM at pH 5.5 measured after wash-out by voltage clamp technique; type: cell-based
Gloeobacter violaceus [10] = experiment: Inhibition of Gloeobacter violaceus ligand-gated ion channel R133A mutant at 1 mM; method in brief: as §2
[11] = Inhibition of Gloeobacter violaceus ligand-gated ion channel E177A mutant; method in brief: as §2
Oocyte [12] = experiment: Selectivity ratio of IC50 for Gloeobacter violaceus ligand-gated ion channel R105A mutant to IC50 for wild-type Gloeobacter violaceus ligand-gated ion channel expressed in Xenopus oocytes; type: cell-based
Oocyte [13] = experiment: Inhibition of Gloeobacter violaceus ligand-gated ion channel expressed in Xenopus laevis oocytes assessed as inhibition of buffer at pH 4 -induced currents at 100 uM after 30 secs by voltage clamp technique; type: cell-based
Oocyte [14] = experiment: Selectivity ratio of IC50 for Gloeobacter violaceus ligand-gated ion channel R77A mutant to IC50 for wild-type Gloeobacter violaceus ligand-gated ion channel expressed in Xenopus oocytes; type: cell-based
[15] = Inhibition of Gloeobacter violaceus ligand-gated ion channel E181A mutant; method in brief: as §2
Gloeobacter violaceus [16] = experiment: Inhibition of Gloeobacter violaceus ligand-gated ion channel R77A mutant at 100 uM; method in brief: as §2
Gloeobacter violaceus [17] = experiment: Inhibition of Gloeobacter violaceus ligand-gated ion channel E177A mutant at 100 uM; method in brief: as §2
Oocyte [18] = experiment: Selectivity ratio of IC50 for Gloeobacter violaceus ligand-gated ion channel E177A mutant to IC50 for wild-type Gloeobacter violaceus ligand-gated ion channel expressed in Xenopus oocytes; type: cell-based
Oocyte [19] = experiment: Inhibition of Gloeobacter violaceus ligand-gated ion channel expressed in Xenopus laevis oocytes assessed as inhibition of MES buffer pH 5.5 -induced currents at 300 uM after 30 secs by voltage clamp technique; type: cell-based; method in brief: as §1

SMILES	IC50 [2] [µM]	pKa [3]	inhibition (Oocyte [1]) [%]	also measured
O=C(O)/C=C/c1ccccc1 [CINNAMIC ACID]	34.6	–	97.5	–
O=C(O)C(=Cc1ccccc1)C(=O)O	7940	3.5	25	–
O=C(O)CCc1ccc(O)c(O)c1 [DIHYDROCAFFEIC ACID]	86.8	4.3	90.5	–
O=C(O)/C=C/c1ccc2c(c1)OCO2	28.8	–	–	inhibition (Oocyte [4]): 79.7%
O=C(O)C(=C/C=C/c1ccccc1)C(=O)O	83.5	3.45	92.2	–
O=C(O)/C=C/c1ccc(O)c(O)c1 [CAFFEIC ACID]	16.7	4.35	93.8	inhibition (Gloeobacter violaceus [5]): 15%; IC50 [6]: 420 µM; inhibition (Gloeobacter violaceus [7]): 80%; IC50 [8]: 945 µM; inhibition (Oocyte [9]): inactive; inhibition (Gloeobacter violaceus [10]): inactive; IC50 [11]: 506 µM; Ratio IC50 (Oocyte [12]): > 10; inhibition (Oocyte [13]; 100 uM): inactive; Ratio IC50 (Oocyte [14]): > 10; IC50 [15]: 24.1 µM; inhibition (Gloeobacter violaceus [16]): 15%; inhibition (Gloeobacter violaceus [17]): 15%; Ratio IC50 (Oocyte [18]): > 10
O=C(O)/C=C/c1ccc(O)cc1 [COUMARIC ACID]	9.59	–	–	inhibition (Oocyte [19]): 91.4%
O=C(O)c1cc2ccccc2oc1=O [COUMARIN-3-CARBOXYLIC ACID]	282	3.6	84	–
O=C(O)c1ccc2ccccc2c1 [BETA-NAPHTOIC ACID]	61.4	4.45	96.4	–
O=C(O)/C=C/c1cccc(C(F)(F)F)c1	25.3	4.6	94.6	–
NC(=O)/C=C/c1ccc(O)c(O)c1	347	–	–	inhibition (Oocyte [19]): 51.6%
O=C(O)COc1ccccc1	53.3	3.2	98.5	–
COC(=O)/C=C/c1ccc(O)c(O)c1 [METHYLCAFFEATE]	388	–	78	–

Now from value to molecule, other results behind:

IC50 [2] [µM]	pKa [3]	SMILES	inhibition (Oocyte [1]) [%]	also measured
13.5	–	COc1ccc(/C=C/C(=O)O)cc1O [ISOFERULIC ACID]	98.5	–
13.7	4.8	O=C(O)/C=C/c1cccc(Cl)c1 [3-CHLORO-CINNAMIC ACID]	95	–
206	4.55	COc1ccc(/C=C/C(=O)O)cc1OC	75.6	–
168	–	COc1ccc2cc(C(=O)O)c(=O)oc2c1	96	–
246	–	CCOC(=O)/C=C/c1ccc(O)c(O)c1 [ETHYL CAFFEATE]	91.8	–
73.9	–	OC/C=C/c1ccc(O)c(O)c1	95.2	–
295	–	CCNC(=O)/C=C/c1ccc(O)c(O)c1	81.6	inhibition (Oocyte [13]; 300 uM, in the assay text read “at 300 uM” for “at 100 uM”): inactive
